In ChEMBL document CHEMBL1158805, “Neurotoxic meroditerpenoids from the tropical marine brown alga Stypopodium flabelliforme” (J Nat Prod, 2005):

What was measured:
Artemia salina = test: Toxicity in Artemia salina after 24 hrs; format: organism-based; settings: in vivo
In short: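 About 15 hatched Artemia salina per well in roughly 5 mL of artificial seawater, with sample added in 50 µL EtOH. Held 24 h at 28 °C, then live and dead shrimp counted. Run in duplicate.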

[1] = Cytotoxicity against mouse Neuro2a cells after 48 hrs by MTT assay; format: functional; settings: N2a, read-out: LC50 (the source's name)
In short: (§1)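 Cells seeded at 6000/well in RPMI 1640 with 10% FBS. After 24 h, compound in DMSO, diluted in serum-free medium, was added (DMSO under 1% final). Viability was read by MTT reduction after 48 h, giving LC50.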

NCI-H460 = test: Cytotoxicity against human NCI-H460 cells after 48 hrs by MTT assay; format: functional; settings: NCI-H460, 48 h, read-out: LC50 (the source's name); in short: as §1
Neuro2a = test: Inhibition of voltage-gated sodium channel in mouse Neuro2a cells after 22 hrs; format: cell-based
[2] = Increase in calcium influx in Sprague-Dawley rat CGN measured every 6 seconds for 24 mins by FLIPR assay; format: functional
In short: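 Cerebellar granule neurons from 8-day-old Sprague-Dawley rat cerebella were used at 10-13 days in culture. Cells were loaded 1 h at 37 °C with 4 µM fluo-3 AM and 0.04% pluronic acid in Locke's buffer (pH 7.4), washed, then read by FLIPR (488 nm excitation, 500-560 nm emission). Baseline was read every 3 s for 1 min, readings stayed at 3 s for 2 min after addition, then every 6 s, 24 min total. Response was AUC (trapezoid rule); EC50 came from a logistic fit.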

[3] = Cytotoxicity against Sprague-Dawley rat CGN assessed as LDH efflux after 2 hrs; settings: CGN (primary cells from Sprague-Dawley rat), read-out: LC50
In short: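 Primary cerebellar granule neurons from 8-day-old Sprague-Dawley rats in BME with 25 mM KCl, 10 µM cytosine arabinoside added after 18-24 h, used at 10-13 days in culture. Washed into Locke's buffer (pH 7.4, 1% DMSO) and exposed to compound (1-100 µM) for 2 h at 22 °C. LDH released to medium assayed. Logistic fit of concentration-response; triplicate, repeated twice.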

[4] = Cytotoxicity against Sprague-Dawley rat CGN assessed as LDH efflux after 2 hrs in presence of tetrodotoxin; format: ADME

Structure (SMILES)	LC90 (Artemia salina)	CC50 [1]	CC50 (NCI-H460)	Activity (Neuro2a)	EC50 [2]	CC50 at 2 h [3]	Activity [4]
Cc1cc(O)cc2c1O[C@]1(C)CC[C@@H]3[C@](C)(CC[C@H]4C(C)(C)[C@@H](O)CC[C@]34C)[C@H]1C2	24 µM	2 µM	24 µM	0.7 µM	–	–	–
C[C@H]1CC[C@@H]2[C@@]3(C)CC[C@H](O)C(C)(C)[C@@H]3CC[C@@]2(C)[C@]12Cc1c(O)c(O)cc(C=O)c1O2	–	–	–	–	100 µM	–	–
COc1c(C)cc(O)c2c1C[C@H]1[C@@]3(C)CC[C@H]4C(C)(C)[C@@H](O)CC[C@@]4(C)[C@H]3CC[C@]21C [FLABELLINOL]	–	2 µM	9 µM	2 µM	–	–	–
CC1=CC(=O)C2=C(C[C@H]3[C@@]4(C)CC[C@H]5C(C)(C)[C@@H](O)CC[C@@]5(C)[C@H]4CC[C@]23C)C1=O [FLABELLINONE]	–	2 µM	14 µM	7 µM	–	–	–
COC1=CC(C)=C2O[C@@]3(CC2(OO)C1=O)[C@@H](O)CC[C@@H]1[C@@]2(C)CC[C@H](O)C(C)(C)[C@@H]2CC[C@]13C (stereo partly specified) [STYPOHYDROPEROXIDE]	–	> 21 µM	> 25 µM	–	–	–	–
CC1=CC(=O)C(=O)C2=C1O[C@@]1(C2)[C@@H](C)CC[C@@H]2[C@@]3(C)CC[C@H](O)C(C)(C)C3CC[C@]21C (stereo partly specified) [STYPOLDIONE]	–	–	–	–	27.8 µM	37.4 µM	Active
